Experimental data reported in article PMC11617404 (iScience, 2024).

Key:
[1] = biological target: T1, HYlight (Bacillus subtilis, UniProt O32253); test: Titration of purified HYlight with oligomycin or 2-DG; assay type: binding; conditions: increasing concentrations, Figure S1E
[2] = tested on: HepG2 cells; test: ECAR and OCR during glycolytic stress test; assay type: cell-based, human; conditions: 1 h glucose starvation, 10 mM glucose, 10 μM oligomycin, 100 mM 2-DG
How it was run: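 HepG2 cells in Seahorse plates were transfected the next day with the sensor or its null variant. At 24 h they were glucose-starved for 1 h in XF DMEM (pH 7.4, 2 mM glutamine, no glucose, no phenol red) in a CO2-depleted incubator, and the medium was renewed. Additions: 10 mM glucose, 10 μM oligomycin, then 100 mM 2-DG in two 50 mM steps. OCR (pmol O2/min) was normalized to cell number by BCA protein assay; n = 3.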

[3] = tested on: HepG2 cells; test: Gluconeogenesis induction with FBP1 or PFK inhibition, HYlight imaging; assay type: cell-based, human
How it was run: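 HepG2 cells were kept in DMEM Glutamax with 25 mM lactate and 0.65 mM pyruvate. After transfection, 50 μM dexamethasone and 100 nM glucagon were added; normal medium served as comparison. The PFK inhibitor (20 μM) was given 24 h before the assay, and the FBP1 inhibitor (20 μM) acutely. After 1 h glucose starvation, cells were imaged with dexamethasone and glucagon (60 min each), FBP1 inhibitor (30 min), then 15 mM glucose (25 min). Read-out was 488/405 nm ratio; n ≥ 3, 50 cells each.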

[4] = biological target: T1, HYlight; test: Dihydroxyacetone phosphate competition assay on purified HYlight; assay type: binding; conditions: purified HYlight in the presence of 100 μM FBP, Figure 5D
How it was run: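 Protein was IPTG-induced (0.5 mM, overnight, 30°C), purified by Ni2+ affinity and size exclusion, and used at 200 nM. DHAP was titrated with or without 100 μM FBP, and with or without cytosolic ionic strength (140 mM K+, 12 mM Na+) plus a metabolic mix. Excitation was scanned 350–520 nm with emission at 560 nm, 25°C. Ratio R = F500/F400, ΔR/R0 = (Rt−Rt=0)/Rt=0; n = 3.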

[5] = biological target: T1, HYlight; test: Titration of purified recombinant HYlight, excitation ratio F500/F400; assay type: binding; conditions: for maximum fluorescence ratio: purified HYlight, titration from low μM to mM range, Figure 5C; for average fluorescence ratio: 1 μM FBP, Figure 6D; for maximum ratiometric value (fluorescence ratio): Figure 6A; for fluorescence ratio (maximum): Figure 7A
How it was run: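 Purified sensor (200 nM) was scanned at excitation 350–520 nm, emission 560 nm, 25°C, with ratio F500/F400. For ionic strength, protein in TBS (0 mM NaCl, 50 mM Tris-HCl pH 7.6) was titrated with FBP and NaCl 0–150 mM. The buffer series compared 25 mM MES/CHES/HEPES, PBS and Britton-Robinson pH 8, pH-adjusted with NaOH; n = 3.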

[6] = tested on: HepG2 cells; test: Hypoxia induction assay; assay type: cell-based, human; conditions: 1 mM overnight, 1 h starvation
How it was run: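 Transfected HepG2 cells received 1 mM DMOG 24 h before the assay, kept throughout, with DMSO as blank. After 1 h glucose starvation, cells were imaged for 30 min after 10 mM glucose, following the 488/405 nm ratio. n ≥ 5, 50 cells per replicate.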

[7] = tested on: primary mouse hepatocytes; test: Hypoxia induction assay; assay type: cell-based; conditions: 1 mM overnight, 1 h starvation
How it was run: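 Transfected primary mouse hepatocytes received 1 mM DMOG 24 h before and during the assay, with DMSO as blank. After 1 h glucose starvation they were given 20 mM glucose (35 min), a further 20 mM glucose (10 min), then 100 mM 2-DG (10 min), with the 488/405 nm ratio recorded.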

[8] = biological target: T1, HYlight; test: Metal binding assay on purified HYlight; conditions: 150 mM NaCl or KCl, 0.1 mM EDTA
[9] = FBP quantification with HYlight in primary mouse hepatocytes; assay type: cell-based
How it was run: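 Hepatocytes were transfected with HYlight plasmid 2 h after seeding; medium was replaced 12 h later. Cells were glucose-starved 1 h in glucose-free Seahorse XF DMEM (pH 7.4, 2 mM glutamine), then given 10 mM glucose. Confocal 488/405 ratios were normalized to post-2-DG values and read against an in vitro FBP curve (ΔR/R10) mimicking ionic strength and metabolic competition. n = 3, ≥50 cells each.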

[10] = tested on: aldolase; conditions: cited from earlier work
[11] = tested on: HepG2 cells; test: FBP added to the media of non-permeabilized HepG2 cells expressing HYlight; assay type: cell-based, human; conditions: intact HepG2 cells, increasing FBP in the media, no saponin
[12] = tested on: FBPase-1; conditions: FBPase-1 for FBP, gluconeogenic conditions; cited from earlier work
[13] = tested on: PFK-1; conditions: PFK-1 toward FBP; ref BRENDA:EC2.7.1.11; Zheng and Kemp[47]; cited from earlier work
[14] = biological target: T1, HYlight; conditions: cited from earlier work
[15] = tested on: HLE cells; test: Glycolytic stress test, HYlight confocal imaging in HLE cells; assay type: cell-based, human; conditions: after the addition of 10 mM glucose
How it was run: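 Transfected HLE cells were glucose-starved for 1 h in XF DMEM pH 7.4 (2 mM glutamine, no glucose) and imaged 10 min. They then received 10 mM glucose for 30 min, 2.5 μM oligomycin for 30 min and 50 mM 2-DG for 30 min. The 488/405 nm ratio was followed over time and min-max normalized.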

[16] = tested on: primary mouse hepatocytes; test: Glucose titration, HYlight confocal imaging in primary mouse hepatocytes; assay type: cell-based; conditions: 1 h glucose starvation, glucose 0–40 mM added every 10 min
How it was run: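 Hepatocytes were isolated by two-step collagenase perfusion via the vena cava and cultured in William's medium with 10% FBS and 10 mM HEPES. They were transfected 2 h after seeding, with medium changed at 12 h. After 1 h starvation in glucose-free XF DMEM pH 7.4, cells were imaged 10 min, given glucose in steps every 10 min to 40 mM, then 100 mM 2-DG. The 488/405 nm ratio was recorded; n = 3, ≥50 cells each.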

[17] = tested on: HepG2, HLE, and Huh6 cells; test: Glucose titration, HYlight confocal imaging in hepatoma cell lines; assay type: cell-based, human
How it was run: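 Hepatoma lines expressing codon-optimized cytosolic sensor (Lipofectamine, medium changed at 24 h) were glucose-starved for 1 h in XF DMEM pH 7.4 without glucose. They were imaged 10 min, then given increasing glucose every 10 min up to 40 mM, then 50 mM 2-DG. The 488/405 nm confocal ratio was min-max normalized, and the Hill coefficient was taken from ratio versus glucose; n = 3, ≥50 cells each.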

[18] = biological target: T1, HYlight; test: Phosphate titration assay on purified HYlight; assay type: binding
How it was run: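 Purified sensor (200 nM) or null variant was tested in SEC buffer pH 8 with TBS or PBS. Separately, 200 mM Sorensen's phosphate pH 8 was titrated from the nM to mM range into sensor in 50 mM Tris pH 8, with or without 100 μM FBP, keeping conductivity constant. Excitation was scanned 350–520 nm, emission 560 nm, 25°C; read-out was the F500/F400 ratio change; n = 3.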

T1 sequence (O32253 96-340, other chains not shown): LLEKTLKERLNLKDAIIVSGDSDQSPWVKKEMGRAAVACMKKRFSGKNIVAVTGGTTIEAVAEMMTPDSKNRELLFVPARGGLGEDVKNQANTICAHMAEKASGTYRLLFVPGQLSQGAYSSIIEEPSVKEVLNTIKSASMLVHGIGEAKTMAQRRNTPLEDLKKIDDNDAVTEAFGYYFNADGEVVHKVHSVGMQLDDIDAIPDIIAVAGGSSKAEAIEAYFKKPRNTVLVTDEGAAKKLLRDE

## O=CC[C@@H](O)[C@H](O)[C@H](O)CO [2-DG, 2-deoxy-D-glucose]
[1]
  direct effect on ratiometric response of purified HYlight: do not directly interact with HYlight
[2]
  change of oxygen consumption rate (OCR): increase in the OCR

## O=C(/C=C/c1cccnc1)c1ccncc1 [3PO, (2E)-3-(3-Pyridinyl)-1-(4-pyridinyl)-2-propen-1-one]
[3]; 20 μM, 24 h treatment, gluconeogenic media
  decrease in FBP levels after glucose addition: not observed
[3]; 20 μM, 24 h treatment, normal media
  FBP levels (HYlight ratio) after glucose addition: significant decrease in the FBP levels

## O=S(=O)(Nc1nc2cc(Cl)ccc2o1)c1cc(Cl)ccc1Cl [5-chloro-2-(N-(2,5-dichlorobenzenesulfonamide))-benzoxazole]
[3]; 20 μM inhibitor, gluconeogenic medium, 15 mM glucose
  FBP level (HYlight ratio) after glucose addition: increase of FBP to levels comparable to those seen with standard media

## O=C(CO)COP(=O)(O)O [DHAP, dihydroxyacetone phosphate]
[4]
  DHAP concentration at which significant competition was observed: above 2.5 mM
[5]
  maximum fluorescence ratio: 0.75

## COC(=O)CNC(=O)C(=O)OC [DMOG, dimethyloxalylglycine]
[6]
  basal fluorescence (HYlight ratio): significant increase in basal fluorescence
  response to glucose (HYlight ratio): diminished or absent response to glucose
[7]
  basal fluorescence (HYlight ratio): significant increase in basal fluorescence
  response to glucose (HYlight ratio): diminished or absent response to glucose

## O=C(O)CN(CCN(CC(=O)O)CC(=O)O)CC(=O)O [EDTA, ethylenediaminetetraacetic acid]
[8]
  effect on response and apparent KD value of HYlight for FBP: did not alter the response or the apparent KD value

## O=C(COP(=O)(O)O)[C@@H](O)[C@H](O)[C@H](O)COP(=O)(O)O [FBP, fructose 1,6-bisphosphate]
[9]; after 10 mM glucose
  FBP concentration in primary mouse hepatocytes (HYlight): 21 µM
[9]; before glucose addition
  FBP concentration in primary mouse hepatocytes (HYlight): 15 µM
[10]; aldolase for FBP
  specificity constant: 4.7 mM⁻^1s⁻^1
[11]
  entry of FBP from the media into cells (HYlight ratio unchanged): could not cross the membrane
[12]
  specificity constant: 23 mM⁻^1s⁻^1
[5]; TBS with 0 mM NaCl
  average fluorescence ratio: 1.87
[5]; TBS with 150 mM NaCl
  average fluorescence ratio: 0.94
[5]; Britton-Robinson phosphate buffer
  maximum ratiometric value (fluorescence ratio): 1
[5]; CIS (140 mM KCl and 12 mM NaCl)
  fluorescence ratio (maximum): 3.5
[5]; CIS + metabolic mix solution
  fluorescence ratio (maximum): 3.5
[5]; MES-CHES-HEPES buffer
  maximum ratiometric value (fluorescence ratio): ~3
[5]; PBS
  maximum ratiometric value (fluorescence ratio): 2
[5]
  maximum fluorescence ratio: 2
[5]; working buffer, 125 mM NaCl
  fluorescence ratio (maximum): 2
[13]
  turnover rate: 111 s⁻¹

## [K+] [K^+]
[8]
  effect on response and apparent KD value of HYlight for FBP: did not alter the response or the apparent KD value

## [Na+] [Na^+]
[8]
  effect on response and apparent KD value of HYlight for FBP: did not alter the response or the apparent KD value

## O=P(O)(O)OC[C@H]1O[C@@](CO)(OP(=O)(O)O)[C@@H](O)[C@@H]1O [fructose 2,6-bisphosphate]
[14]
  binding to HYlight: can also bind

## OC[C@H]1OC(O)[C@H](O)[C@@H](O)[C@@H]1O (stereo partly shown) [glucose]
[15]
  time to maximum HYlight response: 30 min
[2]
  change of oxygen consumption rate (OCR): decrease in oxygen consumption
[16]
  glucose concentration after which HYlight changes were detected: 20 mM
[17]; 1 h glucose starvation, glucose 0–40 mM added every 10 min
  glucose concentration needed for HYlight changes: 5 mM
[17]; HLE, HepG2, Huh6 cell lines and primary mouse hepatocytes, Figure 1C
  hill coefficient of HYlight ratio against glucose concentration: approximately 1

## O=CC(O)COP(=O)(O)O (stereo not shown) [glyceraldehyde 3-phosphate]
[10]; aldolase toward glyceraldehyde 3-phosphate, ref BRENDA:EC4.1.2.13, Plater et al.[48]
  turnover rate: 8.2 s⁻¹

## CC[C@H]1/C=C/C=C/C[C@@H](C)[C@H](O)[C@@](C)(O)C(=O)[C@@H](C)[C@H](O)[C@@H](C)C(=O)[C@@H](C)[C@H](O)[C@@H](C)/C=C/C(=O)O[C@@H]2[C@H](C)[C@H](CC1)O[C@]1(CC[C@H](C)[C@H](C[C@@H](C)O)O1)[C@H]2C [oligomycin, Oligomycin A]
[1]
  direct effect on ratiometric response of purified HYlight: do not directly interact with HYlight
[2]
  change of oxygen consumption rate (OCR): decrease in oxygen consumption

## phosphate
[18]; in the absence of FBP
  effect of phosphate titration on 500/400 fluorescence ratio: increase in the 500/400 fluorescence ratio
[18]; in the presence of 100 μM FBP
  effect of phosphate titration on fluorescence response: decrease in fluorescence response
